KCNQ1 inh: blocks the human KCNQ1 potassium channel; P51787; CHO-K1 KCNQ1, FluxOR thallium flux fluorescence; hits give high values; B-score at 10 µM; 310,000 tested, 1.3% active;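 active = compounds whose thallium flux B-score, printed positive for inhibition, exceeds three library SD while starting fluorescence stays within three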;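 note: channel opened by potassium depolarization with thallium stimulus after 20 min compound exposure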
KCNQ1 pot: potentiators or activators of human KCNQ1 potassium channel | P51787 | CHO-K1 KCNQ1, thallium flux FluxOR fluorescence; hits give high values | B-score at 10 µM | 310,000 tested, 0.35% active | AID 2648;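 active = fluorescence ratio B-score, a plate-corrected score, at least three library SD, with initial intensity B-score within 5 SD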
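Schedule – 37 °C overnight plating, 90-min dark dye load, 20-min compound pretreatment · System – stable KCNQ1 CHO-K1 line · Probe or stimulus – thallium- and potassium-containing depolarizing buffer · Measured by – kinetic FluxOR fluorescence, 10 s baseline plus 110 s post-stimulus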
Kir21 block: Kir2.1 (mouse) channel inhibition; B-score at 10 µM; HEK293-Kir2.1, FluxOR thallium flux fluorescence; hits give low values; 310,000 tested, 0.85% active;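 active = fluorescence ratio B-score at or below minus 3 SD of library scores, with starting-brightness B-score within 2 SD, cut at about -4.2 in these data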;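 note: channel flux triggered by added potassium and thallium sulfate stimulus; B-score of peak minus minimum fluorescence over baseline after thallium stimulus; more negative B-score means stronger Kir2.1 block with less thallium influx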
KCNK9 inh: blocks the human KCNK9 two-pore domain potassium channel; Q9NPC2; HEK293 KCNK9, FluxOR thallium flux fluorescence; hits give low values; B-score at 10 µM; 310,000 tested, 1.2% active;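 active = ratio B-score over 3 SD below the library mean, with starting fluorescence within 5 SD of its mean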;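 note: negative B-score means less thallium flux so channel inhibition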
hERG rescue: shields human hERG channel from block by proarrhythmic agents; Q12809; CHO-hERG, FluxOR thallium flux, dofetilide IC70 present; activation (rescue from dofetilide block), less the hit threshold, % at 10 µM; 310,000 tested, 0.51% active; AID 1511;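 active = activation above the mean of controls blocked by dofetilide plus 5 SD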;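 note: thallium influx through hERG after potassium depolarization seen as dye fluorescence rise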
KCNK3 block: human KCNK3 channel inhibition, primary screen; B-score at 10 µM; AID 602410; CHO-KCNK3 thallium flux, FluxOR fluorescence; hits give low values; 340,000 tested, 0.84% active; O14649;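 active = B-score under library mean minus 4 SD, starting fluorescence ratio at most library mean plus 5 SD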;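 note: more negative B-score means stronger inhibition of thallium flux through KCNK3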
Target sequence (O14649 whole entry, looked up): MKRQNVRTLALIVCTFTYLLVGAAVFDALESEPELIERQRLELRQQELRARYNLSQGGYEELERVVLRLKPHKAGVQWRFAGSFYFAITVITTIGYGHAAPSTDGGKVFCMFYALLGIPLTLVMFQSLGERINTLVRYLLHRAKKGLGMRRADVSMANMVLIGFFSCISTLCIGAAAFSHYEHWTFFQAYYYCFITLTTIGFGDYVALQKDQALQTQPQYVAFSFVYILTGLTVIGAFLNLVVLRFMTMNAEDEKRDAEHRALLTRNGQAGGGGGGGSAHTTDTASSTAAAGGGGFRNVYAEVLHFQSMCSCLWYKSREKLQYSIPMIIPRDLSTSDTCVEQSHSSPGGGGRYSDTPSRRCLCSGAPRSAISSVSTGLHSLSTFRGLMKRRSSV
Large screens that a line does not name were inactive. An excerpt weighted towards active compounds, which were near 3.8% of everything screened.

CCCn1c2c(c(O)c(C(=O)Nc3nccs3)c1=O)CCCC2	KCNK9 inh -6.6
Cc1nnc(N/N=C/c2cc([N+](=O)[O-])c(N3CCC(C)CC3)cc2N2CCC(C)CC2)n1N	KCNQ1 inh 10
CCOc1cc(CNCCO)cc(Br)c1OCc1ccc(Cl)cc1	Kir21 block -18
Cc1cc(=S)[nH]c2c(C)cccc12	hERG rescue 5.0
COc1ccc(C(=O)C2CCCN(C(=O)c3ccccc3C(C)=O)C2)cc1F (stereo not drawn)	none
O=C(O)c1cccc(NC(=O)C23CC4CC(C2)CC(n2cnc(Cl)n2)(C4)C3)c1	none
CCN(CC)C(=O)CSc1nc(N)c(C#N)c(-c2cccs2)c1C#N	none
CC(C)(C)OC(=O)NCCCCC1=CC2=CC(=O)C(C)(OC(=O)c3ccco3)C(=O)C2=CO1 (stereo not drawn)	none (no result: KCNK3 block)
COc1ccc(C)cc1NS(=O)(=O)c1ccccc1	none (no result: KCNQ1 inh, KCNQ1 pot, Kir21 block, KCNK9 inh, hERG rescue)
COC(=O)c1ccc(CN(c2ccc(C(=O)O)c(O)c2)S(=O)(=O)c2ccc(Cl)c([N+](=O)[O-])c2)cc1	KCNQ1 inh 7
Cc1ncc(CO)c(/C=N/NC(=O)c2ccccc2Br)c1O	none
CCOC(=O)SC1=N/C(=C\c2ccc(N(C)C)cc2)C(=O)S1	KCNQ1 pot 8
CCOc1cc(C(=O)Nc2ccc(S(=O)(=O)NC3=NCCCCC3)cc2)cc(Br)c1OC	none
CCOC(=O)/C(C#N)=C/c1c(N2CCN(c3cccc(Cl)c3)CC2)nc2c(C)cccn2c1=O	KCNQ1 inh 6
CC1(C)CC(=O)c2cc(OCC(=O)N3CCN(c4ccccc4F)CC3)ccc2O1	none
C=C1c2ccccc2S(=O)(=O)N(Cc2ccccc2)C1COCc1ccccc1 (stereo not drawn)	KCNK9 inh -6.88
CC(=O)Nc1ccc2c(c1)C(=Nc1cccc(C)c1)c1ccccc1-2	none (no result: KCNQ1 inh, KCNQ1 pot, Kir21 block, KCNK9 inh, hERG rescue)
COc1ccc(CNCC(O)(c2ccc(F)cc2)c2ccc(F)cc2)cc1	Kir21 block -8.3
Cc1ccc(S(=O)(=O)N(C)c2ccc(C(=O)Nc3ccccc3C(=O)N3CCOCC3)cc2)cc1	none
COc1cc(/C=C2/C(=O)NN(c3cccc(C)c3)C2=O)ccc1OC(=O)c1ccco1	Kir21 block -6.1
CC1C/C(=N/Nc2ccc([N+](=O)[O-])cc2[N+](=O)[O-])CC(C)(C)C1 (stereo not drawn)	KCNQ1 inh 7
CCc1ccc(C(C)NC(=O)C2(C)CC2(Br)Br)cc1 (stereo not drawn)	hERG rescue 4.9
CCCCCCCCCc1nc2sc3c(c2c(=O)n1NC(=O)c1ccc([N+](=O)[O-])cc1)CC(C)(C)OC3	KCNQ1 inh 7
CCOC(=O)c1nc(N2CCN(C(=O)OCC)CC2)c2c3c(sc2n1)CCCC3	none
CCN1CCN(C(=O)c2ccc(COc3ccc(Cl)cc3)o2)CC1	none
Cc1ccc(C)c2c1cc(C)c1nnc(SCC(=O)c3cccs3)n12	Kir21 block -7.5
O=C(Cn1c(=O)n(CC(=O)NCc2ccccc2)c2ccccc21)NCc1ccccc1	none
Cc1cccc(N(C(=O)CCC(=O)Nc2ccccn2)C(C(=O)NC(C)C)c2ccc(F)cc2)c1 (stereo not drawn)	none
CCNC(=S)N1CCN(c2nc(CC)nc3sc4c(c23)CCCC4)CC1	KCNK3 block -12
CCC12CC3CC(C1)CC(C(=O)NNC(N)=O)(C3)C2	none
CS(=O)(=O)c1ccc2nc(NC(=O)c3ccco3)sc2c1	none
O=C(CO/N=C/c1ccc(OC(F)F)cc1)N1CCc2ccccc21	none
CCN1CCN(Cc2ccc(NC(=O)c3ccc(C)c(NC(=O)C(=O)c4c[nH]c5ccccc45)c3)cc2C(F)(F)F)CC1	KCNQ1 inh 12
CN1CCN(S(=O)(=O)c2cc([N+](=O)[O-])ccc2Cl)CC1	none
CC1CN(C(=O)COc2ccc3ccccc3c2)CC(C)O1 (stereo not drawn)	none (no result: KCNQ1 inh, KCNQ1 pot, Kir21 block, KCNK9 inh, hERG rescue)
Cc1nc(N)sc1-c1csc(Nc2ccccc2)n1	none
Cc1sc(-n2c(C)cc(/C=C3\SC(=S)NC3=O)c2C)c(C#N)c1C	KCNQ1 pot 9
CCCCCCCCCc1nc2sc3c(c2c(=O)n1NC(=O)c1ccccc1[N+](=O)[O-])CC(C)(C)OC3	KCNQ1 inh 8
Cc1cccnc1CCNC(=O)c1ccc(OC2CCN(Cc3ccccn3)CC2)cc1	none
CC(C)(C)c1ccc(Oc2ccc(N)cn2)cc1	KCNQ1 pot 21
O=C(O)C(=O)/C(=C\c1ccccc1)c1ccc2ccccc2n1	none

Screening data: PubChem, Johns Hopkins Ion Channel Center
